NF-kB expr up – activators of NF-kB expression in neurons, primary screen, cell-based, HTS; human neuronal cells, NF-kB reporter expression; stronger effect = higher value; fold change at 12.5 µM; 190,000 compounds, 1.6% hits; in the data active = fold change above about 3.3
STAT1 inh – STAT1 signaling inhibitors, primary screen, cell-based, HTS, luciferase reporter | NIH 3T3 STAT1-luciferase reporter, IFN-gamma, luminescence | inhibition, % at 5.5 µM | 200,000 compounds, 0.35% hits;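 active = inhibition above a set limit, the mean inhibition across all tested compounds plus 3 SD, cut at about 34% in these data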;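 note: 0% = IFN-gamma with DMSO and 100% = IFN-gamma with 300 µM nifuroxazide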
APP 5'UTR act – activators of APP 5'UTR luciferase reporter, primary screen, SH-SY5Y cells; SH-SY5Y APP 5'UTR luciferase reporter, luminescence; zero percent = DMSO vehicle wells; activation, % at 2 µM; 190,000 compounds, 1% hits; AID 1276, 2008;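 active = activation above a set limit, based on mean plus 3 SD of controls, cut at about 140% in these data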
STAT1 activator – STAT1 signaling activators, primary screen, cell-based, HTS, luciferase reporter. NIH 3T3 STAT1-luciferase reporter, IFN-gamma, luminescence; 100% = IFN-gamma alone, no compound. activation (% of control), % at 5.5 µM. 200,000 compounds, 2.6% hits. AID 932, 2007;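 active = activation above the screen-wide mean activation plus 3 SD, cut at about 130% in these data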;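 note: raw ratio to IFN-gamma control signal so 100% means no change and 0% no light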
STAT3 inh-1 – IL-6 driven STAT3 reporter inhibitors, primary screen, U3A cells, luciferase, luminescence, MLSCN library; IL-6 STAT3-luciferase reporter; host cell line lacks STAT1; inhibition, % at 5.5 µM; 190,000 compounds, 0.89% hits; AID 862, 2007;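 active = inhibition above the mean inhibition across all screened compounds plus 3 SD, cut at about 44% in these data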;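 note: 0% = DMSO only wells and 100% = 100 µM nifuroxazide control wells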
STAT3 act – IL-6 driven STAT3 reporter potentiators, primary screen, U3A cells, luciferase, luminescence, MLSCN library; IL-6 STAT3-luciferase reporter; 100% = signal with IL-6 EC80 alone; 190,000 compounds, 0.91% hits; AID 871, 2007; activation (% of control), % at 5.6 µM;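 active = activation above the screen-wide mean of compound activation plus 3 SD, cut at about 130% in these data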;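 note: 0% = background luminescence of wells with medium and substrate only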
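Material: human STAT1-deficient U3A cells with stable STAT3-luciferase reporter / Probe or stimulus: IL-6 stimulus at 33 ng/mL final / Schedule: 1 h compound pre-exposure, 6 h IL-6 stimulation, 37 °C / Technique: luminescence / Read-out basis: percent of IL-6-only median luminescence / Control set: IL-6-only high control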
STAT3 inh-2 – STAT3 reporter inhibitors, retest of hits, confirmation, U3A cells, luciferase, luminescence | inhibition, % at 5.7 µM | shares compounds with STAT3 inh-1 | 1,200 compounds, 45% hits | IL-6 STAT3 luciferase reporter; cell line lacks STAT1;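 active = inhibition above the hit cutoff computed for the primary STAT3 screen, cut at about 44% in these data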;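 note: 0% = IL-6 plus DMSO and 100% = IL-6 plus nifuroxazide control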
NFkB inh 2 – NF-kB reporter inhibitors in human cells, confirmation, counter-screen for STAT3 inhibitor project, cell-based, HEK293T, luciferase, TNF-alpha stimulus. shares compounds with STAT3 inh-1. TNF-alpha induced. inhibition, % at 5.7 µM. 1,200 compounds, 36% hits;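 active = inhibition above the mean of solvent-only control wells plus 3 SD, cutoff set per campaign, cut at about 13% in these data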;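 note: 0% = TNF-alpha with DMSO and 100% = TNF-alpha with MG high control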
STAT1 inh STAT3c – STAT1 reporter inhibitors, IFN-gamma induced, confirmation, counter-screen for STAT3 inhibitor project, cell-based, NIH 3T3, luciferase luminescence; shares compounds with STAT3 inh-1; NIH 3T3 STAT1-luciferase reporter; inhibition, % at 5.7 µM; 1,200 compounds, 27% hits;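 active = inhibition above the mean plus 3 SD of solvent-only control wells, limit set per screening run, cut at about 16% in these data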;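 note: 0% = DMSO with IFN-gamma and 100% = nifuroxazide control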
* = called active by the depositor; x = no result given. Sampled rows, rich in hits. Any-hit rate of the full collection: about 4.9%.

SMILES | NF-kB expr up | STAT1 inh | APP 5'UTR act | STAT1 activator | STAT3 inh-1 | STAT3 act | STAT3 inh-2 | NFkB inh 2 | STAT1 inh STAT3c
Cc1sccc1/C=N/NC(=O)c1cccc2ccccc12 | 1.11 | -7.5 | -4.7 | 106.7 | 7.8 | 91.6 | x | x | x
CNS(=O)(=O)c1cccc(C(=O)OCC(=O)Nc2ccc(-c3nc4ccc(C)cc4s3)cc2)c1 | 1.02 | 28.0 | 167.1* | 73.1 | 68.3* | 46.0 | 32.5 | -13.4 | -79.2
Cc1nn(CC2CC2)c(=O)n1-c1ccccc1F | 1.17 | 3.7 | 7.3 | 96.2 | 4.1 | 99.9 | x | x | x
Oc1cc2c(cc1O)C1c3ccc(O)c(O)c3OCC1(O)C2 (stereo not drawn) | 0.82 | -8.8 | 7.7 | 106.9 | x | x | x | x | x
Cc1cccc(NS(=O)(=O)c2c(C)noc2C)c1 | 1.07 | -0.8 | -7.6 | 99.2 | 12.2 | 91.6 | x | x | x
CC1=NN(C(C#N)c2cccc([N+](=O)[O-])c2)C(C)(C)C1 (stereo not drawn) | 1.2 | -3.2 | 3.4 | 102.9 | -2.0 | 99.8 | x | x | x
C/C(=N/NC(=O)c1cc(C(C)C)[nH]n1)c1cccs1 | 3.41* | -1.8 | 107.8 | 101.6 | 51.1* | 60.6 | 7.3 | -25.6 | -64.3
CCOC(=O)C1(Cc2ccccc2C(F)(F)F)CCN(C(=O)c2cc(C(C)=O)n[nH]2)CC1 | 1.2 | -6.0 | 21.9 | 103.7 | -4.9 | 106.2 | x | x | x
CC(C)(C)c1ccc(C(=O)Nc2cccc3c(=O)[nH][nH]c(=O)c23)cc1 | 1.84 | 6.9 | 91.4 | 93.9 | 67.4* | 43.3 | -5.7 | 3.4 | -20.7
C/C(N)=C(/C#N)C(=O)CSc1nnc(-c2ccc3c(c2)OCO3)o1 | 6.9* | -36.8 | 99.7 | 133.8* | 48.0* | 62.6 | 18.4 | -9.0 | -96.9
Cc1nc(Nc2nc3ccccc3o2)nc2c1CCC2 | 3.66* | 7.8 | 124.9 | 92.8 | 69.9* | 45.0 | 28.1 | -7.4 | -65.5
Nc1ccc(Nc2nc(-c3ccncc3)cs2)cc1 | 1.64 | -13.1 | 40.1 | 112.0 | 12.8 | 90.7 | x | x | x
Cc1cc(/C=N/n2cnnc2)c(C)n1-c1ccc(OCc2ccc(Cl)cc2)cc1 | 0.46 | 19.3 | 42.3 | 82.4 | 77.1* | 36.8 | 60.6* | 17.5* | 15.4
O=C(Nc1nc2c(F)cc(F)cc2s1)c1ccccn1 | 4.18* | 19.2 | 17.9 | 81.8 | 66.0* | 47.5 | 33.9 | -19.9 | -130.9
Cc1cc(C)nc(SCC(=O)Nc2ccc(N3CCOCC3)c(Cl)c2)n1 | 1.1 | 21.6 | -8.5 | 80.1 | 45.1* | 62.9 | 50.5* | 12.2 | 24.0*
O=C(Nc1cccc(F)c1)c1ccc(CSc2ccccc2)o1 | 1.73 | 2.2 | 8.1 | 98.0 | -11.5 | 107.2 | x | x | x
Cc1cccc(NC(=O)Cc2noc3ccccc23)c1C | 1.14 | -4.7 | 26.6 | 103.8 | 6.6 | 95.6 | x | x | x
O=C(N/N=C/c1ccccc1)c1n[nH]c2c1CCCC2 | 1 | -4.6 | 105.3 | 101.9 | 56.1* | 57.5 | 14.8 | -7.3 | -85.9
COC(=O)c1nn(-c2ccc(-c3ccccc3)cc2)cc1O | 4.6* | 5.4 | 156.3* | 96.2 | 73.7* | 42.0 | 34.7 | -3.0 | -2.2
COc1ccccc1NC(=O)Cn1cnc2c(nnn2-c2ccc(C)cc2)c1=O | 0.91 | -1.4 | 6.2 | 101.5 | 8.5 | 100.6 | x | x | x
c1ccc(OCCCCn2cnc3ccccc32)cc1 | 0.95 | 12.8 | 10.4 | 88.3 | 43.5* | 65.8 | 34.9 | -6.7 | -2.5
O=C(NC1CCN(Cc2ccccc2)CC1)c1ccc2c(c1)[nH]c(=O)n2Cc1ccc(F)cc1 | 0.82 | 9.3 | -20.3 | 90.3 | 47.4* | 63.2 | 51.1* | 17.1* | 8.4
COc1ccc(CC(=O)Nc2ccc3c(c2)CCC3)cc1 | 1.5 | -2.0 | 27.4 | 101.8 | 1.4 | 97.6 | x | x | x
C/C(=N\NC(=O)c1ccc(Cl)cc1)c1cccs1 | 5.38* | 26.3 | 128.2 | 75.2 | 58.7* | 52.2 | 17.7 | -13.4 | -64.5
Cc1cnc(NC(=O)C2(c3ccccc3)CC2)s1 | 1.35 | -9.2 | 5.7 | 107.9 | -8.0 | 108.6 | x | x | x
SMILES | NF-kB expr up | STAT1 inh | APP 5'UTR act | STAT1 activator | STAT3 inh-1 | STAT3 act | STAT3 inh-2 | NFkB inh 2 | STAT1 inh STAT3c
Cc1nc(C)c(C(=O)Nc2ccc(Oc3ccccc3)cc2)o1 | 0.87 | 20.7 | -8.1 | 80.9 | 55.1* | 56.6 | 28.4 | 3.3 | -2.0
O=C1C(C=Nc2ccccc2O)=C(O)c2ccccc21 | 5.01* | 2.0 | 113.8 | 98.2 | 49.3* | 58.5 | -57.2 | -30.2 | -10.7
CCOC(=O)Nc1ccc2c(C)cc(=O)oc2c1 | 2.39 | -10.2 | 37.3 | 109.5 | 10.4 | 94.3 | x | x | x
COC(=O)c1cccc(NC(=O)CSc2nc3cccnc3n2C)c1 | 0.53 | 7.4 | -11.0 | 93.3 | 56.9* | 56.6 | 48.3* | 4.4 | 6.7
Clc1ccc(N/N=C/c2cccnc2)cc1 | 1.83 | -12.6 | 41.2 | 111.4 | 9.7 | 95.9 | x | x | x
CCN1/C(=C/c2sc(-c3ccccc3C)c[n+]2C)Sc2ccccc21 | 1.31 | 29.9 | -0.8 | 71.2 | 91.4* | 21.4 | 93.5* | 53.8* | 31.6*
CCN1C(=O)/C(=C/C=C2\C=CN(CC)c3ccccc32)SC1=S | 0.99 | 0.0 | 97.7 | 100.0 | -0.5 | 102.3 | x | x | x
O=C(CCNS(=O)(=O)c1cccs1)NCc1ccccc1 | 1.22 | 1.3 | -15.2 | 98.8 | -0.1 | 106.3 | x | x | x
Nc1n[nH]c(-c2ccccc2[N+](=O)[O-])n1 | 1.06 | -10.4 | -12.9 | 109.2 | -8.8 | 105.1 | x | x | x
COc1ccccc1Oc1ccc(NC(=O)c2ccccc2)cc1 | 1.32 | -11.0 | 8.2 | 107.8 | 4.7 | 100.9 | x | x | x
Clc1ccc(CSc2nnc(Cn3cnc4ccccc43)o2)cc1 | 0.82 | 12.2 | 4.8 | 101.6 | 63.3* | 48.2 | 45.1* | 11.9 | 8.0
CN1CCc2c(sc3c2C(=O)NC(c2ccccn2)N3)C1 (stereo not drawn) | 1.01 | -3.8 | 7.8 | 103.5 | -0.2 | 103.2 | x | x | x

Screening results: PubChem BioAssay, several laboratories
